Experimental data from ChEMBL document CHEMBL1152312, “Neopyrrolomycins with broad spectrum antibacterial activity” (2009).
In brackets after ≈: the same amount, converted by molar mass.

Key:
Type in all cases: functional
[1] = system: Pseudomonas aeruginosa; experiment: Antibacterial activity against Pseudomonas aeruginosa 1473 by microdilution method
In short: (§1)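 MIC values from CLSI broth microdilution. Strains came from the ATCC collection and from clinical isolates.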

[2] = system: Staphylococcus aureus; experiment: Antibacterial activity against methicillin-resistant Staphylococcus aureus 1137 by microdilution method; in short: as §1
[3] = system: Staphylococcus aureus; experiment: Antibacterial activity against methicillin-resistant Staphylococcus aureus 2170 by microdilution method; in short: as §1
[4] = system: Staphylococcus aureus; experiment: Antibacterial activity against vancomycin-intermediate Staphylococcus aureus 2012 by microdilution method; in short: as §1
[5] = system: Staphylococcus aureus; experiment: Antibacterial activity against vancomycin-intermediate Staphylococcus aureus 2018 by microdilution method; in short: as §1
[6] = system: Staphylococcus aureus; experiment: Antibacterial activity against Linezolid, methicillin-resistant Staphylococcus aureus 1725 by microdilution method; in short: as §1
[7] = system: Staphylococcus aureus; experiment: Antibacterial activity against Linezolid, methicillin-resistant Staphylococcus aureus 1651 by microdilution method; in short: as §1
[8] = system: Staphylococcus aureus; experiment: Antibacterial activity against community-acquired Staphylococcus aureus 2144 by microdilution method; in short: as §1
[9] = system: Staphylococcus epidermidis; experiment: Antibacterial activity against methicillin-sensitive Staphylococcus epidermidis 1597 by microdilution method; in short: as §1
[10] = system: Staphylococcus epidermidis; experiment: Antibacterial activity against methicillin-resistant Staphylococcus epidermidis 1452 by microdilution method; in short: as §1
[11] = system: Staphylococcus epidermidis; experiment: Antibacterial activity against Staphylococcus epidermidis 495 by microdilution method; in short: as §1
[12] = system: Enterococcus faecalis; experiment: Antibacterial activity against vancomycin-resistant Enterococcus faecalis 846 by microdilution method; in short: as §1
[13] = system: Enterococcus faecium; experiment: Antibacterial activity against vancomycin-sensitive Enterococcus faecium 843 by microdilution method; in short: as §1
[14] = system: Enterococcus faecium; experiment: Antibacterial activity against vancomycin-resistant Enterococcus faecium 1254 by microdilution method; in short: as §1
[15] = system: Streptococcus pneumoniae; experiment: Antibacterial activity against penicillin-susceptible Streptococcus pneumoniae 866 by microdilution method; in short: as §1
[16] = system: Streptococcus pneumoniae; experiment: Antibacterial activity against penicillin-resistant Streptococcus pneumoniae 940 by microdilution method; in short: as §1
[17] = system: Streptococcus pneumoniae; experiment: Antibacterial activity against penicillin-resistant Streptococcus pneumoniae 748 by microdilution method; in short: as §1
[18] = system: Streptococcus pneumoniae; experiment: Antibacterial activity against quinolone-resistant Streptococcus pneumoniae 376 by microdilution method; in short: as §1
[19] = system: Streptococcus pneumoniae; experiment: Antibacterial activity against quinolone-resistant Streptococcus pneumoniae 379 by microdilution method; in short: as §1
[20] = system: Streptococcus pneumoniae; experiment: Antibacterial activity against multidrug-resistant Streptococcus pneumoniae 933 by microdilution method; in short: as §1
[21] = system: Streptococcus pneumoniae; experiment: Antibacterial activity against Streptococcus pneumoniae 1195 ATCC 49619 by microdilution method; in short: as §1
[22] = system: Streptococcus pyogenes; experiment: Antibacterial activity against Streptococcus pyogenes 723 by microdilution method; in short: as §1
[23] = system: Streptococcus agalactiae; experiment: Antibacterial activity against Streptococcus agalactiae 2033 by microdilution method; in short: as §1
[24] = system: Moraxella catarrhalis; experiment: Antibacterial activity against Moraxella catarrhalis 557 by microdilution method; in short: as §1
[25] = system: Haemophilus influenzae; experiment: Antibacterial activity against ampicillin-resistant Haemophilus influenzae 1742 by microdilution method; in short: as §1
[26] = system: Haemophilus influenzae; experiment: Antibacterial activity against Haemophilus influenzae 1224 ATCC 49247 by microdilution method; in short: as §1
[27] = system: Haemophilus parainfluenzae; experiment: Antibacterial activity against Haemophilus parainfluenzae 2319 ATCC 7901 by microdilution method; in short: as §1
[28] = system: Escherichia coli; experiment: Antibacterial activity against Escherichia coli 102 ATCC 25922 by microdilution method; in short: as §1
[29] = system: Escherichia coli; experiment: Antibacterial activity against extended spectrum beta-lactamase-producing Escherichia coli 2269 by microdilution method; in short: as §1
[30] = system: Klebsiella pneumoniae; experiment: Antibacterial activity against Klebsiella pneumoniae 2239 by microdilution method; in short: as §1
[31] = system: Klebsiella pneumoniae; experiment: Antibacterial activity against ampicillin beta-lactamase, multidrug-resistant Klebsiella pneumoniae 2262 by microdilution method; in short: as §1
[32] = system: Serratia marcescens; experiment: Antibacterial activity against Serratia marcescens 1635 by microdilution method; in short: as §1

## O=C(O)c1cn(C2CC2)c2cc(N3CCNCC3)c(F)cc2c1=O [CIPROFLOXACIN]
[1]
  MIC90: 1 µg/mL (≈ 3.02 µM)
[2]
  MIC90: > 2 µg/mL
[3]
  MIC90: > 2 µg/mL
[4]
  MIC90: > 2 µg/mL
[5]
  MIC90: > 2 µg/mL
[6]
  MIC90: > 2 µg/mL
[7]
  MIC90: > 2 µg/mL
[8]
  MIC90: > 2 µg/mL
[9]
  MIC90: 0.25 µg/mL (≈ 0.754 µM)
[10]
  MIC90: > 2 µg/mL
[11]
  MIC90: 0.5 µg/mL (≈ 1.51 µM)
[12]
  MIC90: > 2 µg/mL
[13]
  MIC90: > 2 µg/mL
[14]
  MIC90: > 2 µg/mL
[15]
  MIC90: > 2 µg/mL
[16]
  MIC90: > 2 µg/mL
[17]
  MIC90: 1 µg/mL (≈ 3.02 µM)
[18]
  MIC90: > 2 µg/mL
[19]
  MIC90: > 2 µg/mL
[20]
  MIC90: 2 µg/mL (≈ 6.04 µM)
[21]
  MIC90: 1 µg/mL (≈ 3.02 µM)
[22]
  MIC90: 0.5 µg/mL (≈ 1.51 µM)
[23]
  MIC90: 1 µg/mL (≈ 3.02 µM)
[24]
  MIC90: 0.03 µg/mL (≈ 0.0905 µM)
[25]
  MIC90: 0.008 µg/mL (≈ 0.0241 µM)
[26]
  MIC90: 0.15 µg/mL (≈ 0.453 µM)
[27]
  MIC90: 0.15 µg/mL (≈ 0.453 µM)
[28]
  MIC90: 0.008 µg/mL (≈ 0.0241 µM)
[29]
  MIC90: > 2 µg/mL
[30]
  MIC90: 0.03 µg/mL (≈ 0.0905 µM)
[31]
  MIC90: > 2 µg/mL
[32]
  MIC90: 0.06 µg/mL (≈ 0.181 µM)
